From ChEMBL document CHEMBL1833921, “Synthesis and biological evaluation of phenstatin metabolites” (Bioorg Med Chem, 2011)
pIC50: −log10 of the molar value.

Columns and labels:
[1] = Solubility in water; type: physicochemical; settings: buffer
HCC 2998 = test: Cytotoxicity against human HCC2998 cells assessed as growth inhibition at 10^-5 M after 48 hrs by sulforhodamine B assay; type: functional; settings: HCC 2998, 48 h, read-out: GI
K562 = test: Cytotoxicity against human K562 cells assessed as growth inhibition at 10^-5 M after 48 hrs by sulforhodamine B assay; type: functional; settings: K562, 48 h, read-out: GI
UO-31 = test: Cytotoxicity against human UO31 cells assessed as growth inhibition at 10^-5 M after 48 hrs by sulforhodamine B assay; type: functional; settings: UO-31, 48 h, read-out: GI
OVCAR-5 = test: Cytotoxicity against human OVCAR5 cells assessed as growth inhibition at 10^-5 M after 48 hrs by sulforhodamine B assay; type: functional; settings: OVCAR-5, 48 h, read-out: GI
NCI/ADR-RES = test: Cytotoxicity against human NCI/ADR-RES cells assessed as growth inhibition at 10^-5 M after 48 hrs by sulforhodamine B assay; type: functional; settings: read-out: GI
SK-MEL-2 = test: Cytotoxicity against human SK-MEL-2 cells assessed as growth inhibition at 10^-5 M after 48 hrs by sulforhodamine B assay; type: functional; settings: SK-MEL-2, 48 h, read-out: GI
HCT-15 = test: Cytotoxicity against human HCT15 cells assessed as growth inhibition at 10^-5 M after 48 hrs by sulforhodamine B assay; type: functional; settings: HCT-15, 48 h, read-out: GI
SF-295 [2] = test: Cytotoxicity against human SF295 cells assessed as growth inhibition at 10^-5 M after 48 hrs by sulforhodamine B assay; type: functional; settings: SF-295, 48 h, read-out: GI
RXF 393 = test: Cytotoxicity against human RXF393 cells assessed as growth inhibition at 10^-5 M after 48 hrs by sulforhodamine B assay; type: functional; settings: RXF 393, 48 h, read-out: GI
DU-145 [3] = test: Cytotoxicity against human DU145 cells assessed as growth inhibition at 10^-5 M after 48 hrs by sulforhodamine B assay; type: functional; settings: DU-145, 48 h, read-out: GI
OVCAR-4 = test: Cytotoxicity against human OVCAR4 cells assessed as growth inhibition at 10^-5 M after 48 hrs by sulforhodamine B assay; type: functional; settings: OVCAR-4, 48 h, read-out: GI
HL-60(TB) = test: Cytotoxicity against human HL-60(TB) cells assessed as growth inhibition at 10^-5 M after 48 hrs by sulforhodamine B assay; type: functional; settings: HL-60, 48 h, read-out: GI
SK-MEL-28 = test: Cytotoxicity against human SK-MEL-28 cells assessed as growth inhibition at 10^-5 M after 48 hrs by sulforhodamine B assay; type: functional; settings: SK-MEL-28, 48 h, read-out: GI
NCI-H460 [4] = test: Cytotoxicity against human NCI-H460 cells assessed as growth inhibition at 10^-5 M after 48 hrs by sulforhodamine B assay; type: functional; settings: NCI-H460, 48 h, read-out: GI
CAKI-1 = test: Cytotoxicity against human Caki1 cells assessed as growth inhibition at 10^-5 M after 48 hrs by sulforhodamine B assay; type: functional; settings: CAKI-1, 48 h, read-out: GI
Hs-578T = test: Cytotoxicity against human HS578T cells assessed as growth inhibition at 10^-5 M after 48 hrs by sulforhodamine B assay; type: functional; settings: read-out: GI
OVCAR-3 [5] = test: Cytotoxicity against human OVCAR3 cells assessed as growth inhibition at 10^-5 M after 48 hrs by sulforhodamine B assay; type: functional; settings: OVCAR-3, 48 h, read-out: GI
EKVX = test: Cytotoxicity against human EKVX cells assessed as growth inhibition at 10^-5 M after 48 hrs by sulforhodamine B assay; type: functional; settings: read-out: GI
MCF7 [6] = test: Cytotoxicity against human MCF7 cells assessed as growth inhibition at 10^-5 M after 48 hrs by sulforhodamine B assay; type: functional; settings: MCF7, 48 h, read-out: GI
MDA-MB-231 = test: Cytotoxicity against human MDA-MB-231/ATCC cells assessed as growth inhibition at 10^-5 M after 48 hrs by sulforhodamine B assay; type: functional; settings: MDA-MB-231, 48 h, read-out: GI
HCT-116 = test: Cytotoxicity against human HCT116 cells assessed as growth inhibition at 10^-5 M after 48 hrs by sulforhodamine B assay; type: functional; settings: HCT-116, 48 h, read-out: GI
[7] = Inhibition of bovine brain tubulin polymerization after 30 mins by turbidimetry analysis; design: species or system Bos taurus
Outline: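 Lyophilized bovine brain tubulin (97%) reconstituted to 5 mg/mL in 80 mM PIPES pH 6.9, 2 mM MgCl₂, 0.5 mM EGTA, 1.0 mM GTP and 5% glycerol. Compound in DMSO was added to this solution in a quartz cuvette at 0 °C. Assembly was followed as the rise in absorbance at 340 nm at 37 °C. IC₅₀ is the molar concentration halving the extent of assembly after 30 min.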

MDA-MB-435 = test: Cytotoxicity against human MDA-MB-435 cells assessed as growth inhibition at 10^-5 M after 48 hrs by sulforhodamine B assay; type: functional; settings: MDA-MB-435, 48 h, read-out: GI
A549 [8] = test: Cytotoxicity against human A549/ATCC cells assessed as growth inhibition at 10^-5 M after 48 hrs by sulforhodamine B assay; type: functional; settings: A549, 48 h, read-out: GI
MDA-MB-468 = test: Cytotoxicity against human MDA-MB-468 cells assessed as growth inhibition at 10^-5 M after 48 hrs by sulforhodamine B assay; type: functional; settings: MDA-MB-468, 48 h, read-out: GI
NCI-H522 = test: Cytotoxicity against human NCI-H522 cells assessed as growth inhibition at 10^-5 M after 48 hrs by sulforhodamine B assay; type: functional; settings: NCI-H522, 48 h, read-out: GI
KM12 = test: Cytotoxicity against human KM12 cells assessed as growth inhibition at 10^-5 M after 48 hrs by sulforhodamine B assay; type: functional; settings: KM12, 48 h, read-out: GI
NCI-H322M = test: Cytotoxicity against human NCI-H322M cells assessed as growth inhibition at 10^-5 M after 48 hrs by sulforhodamine B assay; type: functional; settings: read-out: GI
COLO 205 [9] = test: Cytotoxicity against human COLO205 cells assessed as growth inhibition at 10^-5 M after 48 hrs by sulforhodamine B assay; type: functional; settings: COLO 205, 48 h, read-out: GI
UACC-62 = test: Cytotoxicity against human UACC62 cells assessed as growth inhibition at 10^-5 M after 48 hrs by sulforhodamine B assay; type: functional; settings: UACC-62, 48 h, read-out: GI
SK-OV-3 = test: Cytotoxicity against human SKOV3 cells assessed as growth inhibition at 10^-5 M after 48 hrs by sulforhodamine B assay; type: functional; settings: SK-OV-3, 48 h, read-out: GI
M14 = test: Cytotoxicity against human M14 cells assessed as growth inhibition at 10^-5 M after 48 hrs by sulforhodamine B assay; type: functional; settings: M14, 48 h, read-out: GI
CCRF-CEM = test: Cytotoxicity against human CCRF-CEM cells assessed as growth inhibition at 10^-5 M after 48 hrs by sulforhodamine B assay; type: functional; settings: read-out: GI
SN12C = test: Cytotoxicity against human SN12C cells assessed as growth inhibition at 10^-5 M after 48 hrs by sulforhodamine B assay; type: functional; settings: read-out: GI
SF-268 = test: Cytotoxicity against human SF268 cells assessed as growth inhibition at 10^-5 M after 48 hrs by sulforhodamine B assay; type: functional; settings: SF-268, 48 h, read-out: GI
SF-539 = test: Cytotoxicity against human SF539 cells assessed as growth inhibition at 10^-5 M after 48 hrs by sulforhodamine B assay; type: functional; settings: SF-539, 48 h, read-out: GI
SF-295 [10] = test: Cytotoxicity against human SF295 cells after 48 hrs by sulforhodamine B assay; type: functional; settings: SF-295, 48 h
COLO 205 [11] = test: Cytotoxicity against human COLO205 cells after 48 hrs by sulforhodamine B assay; type: functional; settings: COLO 205, 48 h
OVCAR-3 [12] = test: Cytotoxicity against human OVCAR3 cells after 48 hrs by sulforhodamine B assay; type: functional; settings: OVCAR-3, 48 h
NCI-H460 [13] = test: Cytotoxicity against human NCI-H460 cells after 48 hrs by sulforhodamine B assay; type: functional; settings: NCI-H460, 48 h
MCF7 [14] = test: Cytotoxicity against human MCF7 cells after 48 hrs by sulforhodamine B assay; type: functional; settings: MCF7, 48 h
A549 [15] = test: Cytotoxicity against human A549 cells after 48 hrs by sulforhodamine B assay; type: functional; settings: A549, 48 h
A498 = test: Cytotoxicity against human A498 cells after 48 hrs by sulforhodamine B assay; type: functional; settings: A498, 48 h
HT-29 = test: Cytotoxicity against human HT29 cells after 48 hrs by sulforhodamine B assay; type: functional; settings: HT-29, 48 h
HL-60 = test: Cytotoxicity against human HL60 cells after 48 hrs by sulforhodamine B assay; type: functional; settings: HL-60, 48 h
DU-145 [16] = test: Cytotoxicity against human DU145 cells after 48 hrs by sulforhodamine B assay; type: functional; settings: DU-145, 48 h

## COc1ccc(C(=O)c2cc(OC)c(OC)c(OC)c2)cc1OP(=O)([O-])[O-].[Na+].[Na+]
[1]
  solubility: soluble

## COc1cc2c(c(O)c1OC)C(=O)c1cc(OC)c(OC)c(OC)c1C2=O
HCC 2998
  inhibition of growth at 10 µM: 0%
K562
  inhibition of growth at 10 µM: 0%
UO-31
  inhibition of growth at 10 µM: 0%
OVCAR-5
  inhibition of growth at 10 µM: 7.52%
NCI/ADR-RES
  inhibition of growth at 10 µM: 20.3%
SK-MEL-2
  inhibition of growth at 10 µM: 0%
HCT-15
  inhibition of growth at 10 µM: 0%
SF-295 [2]
  inhibition of growth at 10 µM: 37.9%
RXF 393
  inhibition of growth at 10 µM: 2.66%
DU-145 [3]
  inhibition of growth at 10 µM: 7.83%
OVCAR-4
  inhibition of growth at 10 µM: 60.2%
HL-60(TB)
  inhibition of growth at 10 µM: 6.14%
SK-MEL-28
  inhibition of growth at 10 µM: 15%
NCI-H460 [4]
  inhibition of growth at 10 µM: 9.33%
CAKI-1
  inhibition of growth at 10 µM: 7.07%
Hs-578T
  inhibition of growth at 10 µM: 16.9%
OVCAR-3 [5]
  inhibition of growth at 10 µM: 0%
EKVX
  inhibition of growth at 10 µM: 13.5%
MCF7 [6]
  inhibition of growth at 10 µM: 26.7%
MDA-MB-231
  inhibition of growth at 10 µM: 21.3%
HCT-116
  inhibition of growth at 10 µM: 11.8%
[7]
  pIC50: < 4.00
MDA-MB-435
  inhibition of growth at 10 µM: 16.9%
A549 [8]
  inhibition of growth at 10 µM: 26.1%
MDA-MB-468
  inhibition of growth at 10 µM: 22.4%
NCI-H522
  inhibition of growth at 10 µM: 29.5%
KM12
  inhibition of growth at 10 µM: 0%
NCI-H322M
  inhibition of growth at 10 µM: 0%
COLO 205 [9]
  inhibition of growth at 10 µM: 0%
UACC-62
  inhibition of growth at 10 µM: 6.13%
SK-OV-3
  inhibition of growth at 10 µM: 9.78%
M14
  inhibition of growth at 10 µM: 0%
CCRF-CEM
  inhibition of growth at 10 µM: 0%
SN12C
  inhibition of growth at 10 µM: 8.73%
SF-268
  inhibition of growth at 10 µM: 22.2%
SF-539
  inhibition of growth at 10 µM: 16.2%

## COc1ccc(C(=O)c2cc(OC)c(OC)c(OC)c2)cc1O [PHENSTATIN]
SF-295 [10]
  GI50: 52 nM
COLO 205 [11]
  GI50: 4.86 µM
OVCAR-3 [12]
  GI50: 2.3 nM
NCI-H460 [13]
  GI50: 5.7 nM
[1]
  solubility: soluble
[7]
  pIC50: 4.82
MCF7 [14]
  GI50: 34 nM
A549 [15]
  GI50: 290 nM
A498
  GI50: 380 nM
HT-29
  GI50: 1800 nM
HL-60
  GI50: 31 nM
DU-145 [16]
  GI50: 34 nM
